Calls of active or inactive are those of the source. The rule behind the calls is not given here.
How the values were obtained:
[1] = test system: 4T1; test: Inhibition of mouse 4T1 cells adhesion to gelatinous matrix protein-coated surface after 60 mins by ELISA; assay type: functional, cell-based; conditions: for IC50: 4T1, 1 h
[2] = test system: 4T1; test: Effect on actin cytoskeletal structure in mouse 4T1 cells assessed as rapid dissolution of F-actin fiber-associated reduction in fluorescent intensity at 10 uM after 4 hrs by immunocytochemistry relative to DMSO; assay type: functional; set-up: scale not given: the % may be the effect or the level left
[3] = test system: SK-BR-3; test: Inhibition of human SK-BR-3 cells adhesion to gelatinous matrix protein-coated surface after 60 mins by ELISA; assay type: functional, cell-based
Outline: (§1)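 Wells coated with 12% (v/v) Matrigel for 1 h at 37°C, washed with 0.1% BSA RPMI, then blocked 60 min with 0.5% BSA RPMI. Cells pretreated with agents for 60 min at 37°C, then seeded at 2 × 10^4/well and allowed to adhere 30 min. Washed, formalin fixed, crystal violet stained, solubilized in 2% SDS, absorbance at 570 nm. Ratios compare IC50 values across cell lines.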

[4] = target: Focal adhesion kinase 1 (Mus musculus) (UniProt P34152); test: Induction of FAK degradation in mouse 4T1 cells at 5 uM after 1 hr by Western blotting; assay type: cell-based
Chain of Focal adhesion kinase 1 (Mus musculus) (P34152 whole entry): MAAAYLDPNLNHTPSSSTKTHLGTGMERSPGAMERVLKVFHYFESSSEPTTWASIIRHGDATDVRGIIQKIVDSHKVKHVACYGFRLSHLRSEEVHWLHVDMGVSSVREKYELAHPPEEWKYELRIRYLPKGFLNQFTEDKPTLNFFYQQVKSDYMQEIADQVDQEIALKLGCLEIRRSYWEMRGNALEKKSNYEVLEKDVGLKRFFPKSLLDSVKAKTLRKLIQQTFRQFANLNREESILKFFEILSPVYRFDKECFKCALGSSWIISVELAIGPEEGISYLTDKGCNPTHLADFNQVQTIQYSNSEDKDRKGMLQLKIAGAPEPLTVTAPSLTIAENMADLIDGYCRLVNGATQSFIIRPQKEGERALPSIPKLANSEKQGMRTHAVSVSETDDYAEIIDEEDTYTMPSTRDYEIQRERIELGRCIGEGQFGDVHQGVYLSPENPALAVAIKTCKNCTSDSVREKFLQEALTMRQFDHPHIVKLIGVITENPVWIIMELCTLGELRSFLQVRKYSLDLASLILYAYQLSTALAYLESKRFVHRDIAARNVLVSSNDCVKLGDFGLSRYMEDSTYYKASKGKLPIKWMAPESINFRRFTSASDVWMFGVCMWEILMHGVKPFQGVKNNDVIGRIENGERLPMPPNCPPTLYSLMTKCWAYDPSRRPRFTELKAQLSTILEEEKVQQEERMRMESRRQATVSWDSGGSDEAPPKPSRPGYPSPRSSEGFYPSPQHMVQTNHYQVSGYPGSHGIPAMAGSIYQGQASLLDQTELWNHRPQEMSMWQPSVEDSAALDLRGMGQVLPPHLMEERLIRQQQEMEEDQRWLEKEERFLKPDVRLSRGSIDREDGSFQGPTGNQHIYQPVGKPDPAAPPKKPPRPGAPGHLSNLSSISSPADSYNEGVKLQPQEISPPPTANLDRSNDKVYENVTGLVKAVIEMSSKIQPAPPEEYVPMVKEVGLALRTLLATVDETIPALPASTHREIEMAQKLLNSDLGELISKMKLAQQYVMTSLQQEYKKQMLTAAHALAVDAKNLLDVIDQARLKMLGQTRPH

[5] = test system: 4T1; test: Inhibition of mouse 4T1 cells metastasis at 5 uM after 30 mins by Boyden chamber assay; assay type: functional, cell-based
Outline: (§2)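 Transwell migration (12-μm pore). 5 × 10^4 cells in 0.2% FBS RPMI with agent in the upper insert for 30 min at 37°C, then moved to a well with 10% FBS RPMI for 24 h. Crystal violet stained. Migrated and non-migrated cells eluted with methanol separately, A570 read. % migration computed after background subtraction, expressed relative to vehicle (100%).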

[6] = test system: 4T1; test: Effect on actin cytoskeletal structure in mouse 4T1 cells assessed as increase in accumulation of small vesicles surrounding nucleus and endoplasmic reticulum at 10 uM after 4 hrs by immunocytochemistry relative to DMSO; assay type: functional, cell-based
[7] = Cytotoxicity against human MCF10A cells after 24 hrs by MTT assay; assay type: cell-based, MCF-10A; conditions: for Activity: human, mcf-10a; for IC50: Homo sapiens, MCF-10A
Outline: (§3)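 MTT viability, six replicates. Cells seeded at 6000 per well in 10% FBS RPMI 1640 for 24 h, then exposed to agents at the indicated concentrations in 2% FBS RPMI 1640. DMSO-matched vehicle controls. MTT at 0.5 mg/ml in 10% FBS medium for 2 h at 37°C. Formazan dissolved in DMSO, A570 read.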

[8] = test system: MCF7; test: Inhibition of human MCF7 cells adhesion to gelatinous matrix protein-coated surface after 60 mins by ELISA; assay type: functional, cell-based; outline: as §1
[9] = test system: 4T1; test: Cytotoxicity against mouse 4T1 cells after 24 hrs by MTT assay; assay type: cell-based; conditions: for IC50: Mus musculus, 4T1, 24 h; for Activity: mouse, 4t1, 24 h; outline: as §3
[10] = test system: 4T1; test: Effect on actin cytoskeletal structure in mouse 4T1 cells assessed as rapid dissolution of actin stress fibers at 10 uM after 4 hrs by immunocytochemistry; assay type: functional, cell-based
[11] = test system: 4T1; test: Effect on actin cytoskeletal structure in mouse 4T1 cells assessed as impairment of lamellipodia formation at 10 uM after 4 hrs by immunocytochemistry; assay type: functional, cell-based
[12] = test system: 4T1; test: Effect on actin cytoskeletal structure in mouse 4T1 cells assessed as impairment of lamellipodia formation at 5 uM after 4 hrs by immunocytochemistry; assay type: functional, cell-based
[13] = test system: 4T1; test: Effect on actin cytoskeletal structure in mouse 4T1 cells assessed as increase in accumulation of small vesicles surrounding nucleus and endoplasmic reticulum at 5 uM after 4 hrs by immunocytochemistry relative to DMSO; assay type: functional, cell-based
[14] = test system: 4T1; test: Inhibition of mouse 4T1 cells adhesion to fibronectin at after 60 mins by ELISA; assay type: functional, cell-based
Outline: (§4)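 Wells coated 1 h at 37°C with 2 μg/ml vitronectin or 10 μg/ml collagen IV, fibronectin or laminin. Washed with 0.1% BSA RPMI, blocked 60 min with 0.5% BSA RPMI. 4T1 cells pretreated with agents for 60 min at 37°C, then 2 × 10^4 cells/well allowed to adhere 30 min. Nonadherent cells washed off. Formalin fixed, 0.5% crystal violet stained, dissolved in 2% SDS, A570 read.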

[15] = test system: 4T1; test: Effect on actin cytoskeletal structure in mouse 4T1 cells assessed as rapid loss of F-actin fiber-associated detachment from neighbouring cells at 5 uM after 4 hrs by immunocytochemistry; assay type: functional, cell-based
[16] = test system: 4T1; test: Inhibition of mouse 4T1 cells adhesion to collagen 4 at after 60 mins by ELISA; assay type: functional, cell-based; outline: as §4
[17] = test system: 4T1; test: Inhibition of mouse 4T1 cells adhesion to collagen 4 at 0.5 to => 1 uM after 60 mins by ELISA; assay type: functional, cell-based; outline: as §4
[18] = test system: 4T1; test: Effect on actin cytoskeletal structure in mouse 4T1 cells assessed as rapid dissolution of actin stress fibers at 5 uM after 4 hrs by immunocytochemistry; assay type: functional, cell-based
[19] = target: Focal adhesion kinase 1 (Mus musculus) (UniProt P34152); test: Induction of FAK degradation in mouse 4T1 cells at 5 uM after 1 hr by Western blotting
[20] = test system: 4T1; test: Effect on actin cytoskeletal structure in mouse 4T1 cells assessed as rapid dissolution of F-actin fiber-associated reduction in fluorescent intensity at 5 uM after 4 hrs by immunocytochemistry relative to DMSO; assay type: functional; set-up: scale not given: the % may be the effect or the level left
[21] = test system: 4T1; test: Inhibition of mouse 4T1 cells adhesion to laminin at after 60 mins by ELISA; assay type: functional, cell-based; outline: as §4
[22] = test system: 4T1; test: Inhibition of mouse 4T1 cells adhesion to laminin at 0.5 to => 1 uM after 60 mins by ELISA; assay type: functional, cell-based; outline: as §4
[23] = test system: 4T1; test: Inhibition of mouse 4T1 cells adhesion to vitronectin at 0.5 to => 1 uM after 60 mins by ELISA; assay type: functional, cell-based; outline: as §4
[24] = test system: 4T1; test: Inhibition of mouse 4T1 cells adhesion to fibronectin at 0.5 to => 1 uM after 60 mins by ELISA; assay type: functional, cell-based; outline: as §4
[25] = test system: SK-BR-3; test: Ratio of IC50 for inhibition of human SK-BR-3 cells adhesion to gelatinous matrix protein-coated surface to IC50 for mouse 4T1 cells adhesion to gelatinous matrix protein-coated surface; assay type: functional; outline: as §1
[26] = test system: 4T1; test: Inhibition of mouse 4T1 cells adhesion to vitronectin at after 60 mins by ELISA; assay type: functional, cell-based; outline: as §4
[27] = test system: MCF7; test: Ratio of IC50 for inhibition of human MCF7 cells adhesion to gelatinous matrix protein-coated surface to IC50 for mouse 4T1 cells adhesion to gelatinous matrix protein-coated surface; assay type: functional; outline: as §1
[28] = test system: 4T1; test: Inhibition of mouse 4T1 cells adhesion to vitronectin at 5 to 100 uM after 60 mins by ELISA; assay type: functional, cell-based; outline: as §4
[29] = test system: MCF7; test: Inhibition of human MCF7 cells adhesion to gelatinous matrix protein-coated surface at 100 uM after 60 mins by ELISA; assay type: functional, cell-based; outline: as §1
[30] = test system: 4T1; test: Effect on actin cytoskeletal structure in mouse 4T1 cells assessed as rapid loss of F-actin fiber-associated detachment from neighbouring cells at 10 uM after 4 hrs by immunocytochemistry; assay type: functional, cell-based
[31] = test system: 4T1; test: Inhibition of mouse 4T1 cells adhesion to fibronectin at 5 to 100 uM after 60 mins by ELISA; assay type: functional, cell-based; outline: as §4
[32] = test system: 4T1; test: Inhibition of mouse 4T1 cells metastasis at 50 uM after 30 mins by Boyden chamber assay; assay type: functional, cell-based; outline: as §2
[33] = test system: 4T1; test: Inhibition of mouse 4T1 cells adhesion to laminin at 5 to 100 uM after 60 mins by ELISA; assay type: functional, cell-based; outline: as §4
[34] = test system: 4T1; test: Effect on actin cytoskeletal structure in mouse 4T1 cells assessed as rapid dissolution of actin stress fibers at 50 uM after 4 hrs by immunocytochemistry; assay type: functional, cell-based
[35] = test system: 4T1; test: Inhibition of mouse 4T1 cells adhesion to gelatinous matrix protein-coated surface at 10 uM after 60 mins by ELISA; assay type: functional; conditions: 4T1, 1 h
[36] = test system: SK-BR-3; test: Inhibition of human SK-BR-3 cells adhesion to gelatinous matrix protein-coated surface at 100 uM after 60 mins by ELISA; assay type: functional, cell-based; outline: as §1
[37] = test system: 4T1; test: Inhibition of mouse 4T1 cells adhesion to collagen 4 at 5 to 100 uM after 60 mins by ELISA; assay type: functional, cell-based; outline: as §4

IC50 [1]	Activity [4]	Compound	inhibition [1]	inhibition [3]	inhibition [5]	Activity [7]	inhibition [8]	IC50 [9]	Activity [9]	IC50 [7]	other results
600 nM	–	Cc1c(C)c2c(c(C)c1OCC(=O)O)CC[C@](C)(/C=C/CC(C)CCCC(C)C)O2 (stereo partly drawn)	Dose-dependent effect	Dose-dependent effect	Active	Dose-dependent effect	Dose-dependent effect	> 10000 nM	Dose-dependent effect	23000 nM	Activity [12]: Active; Activity [13]: Active; inhibition [14]: Dose-dependent effect; Activity [15]: Active; IC50 ([3]; SK-BR-3, 1 h): 2000 nM; inhibition [16]: Dose-dependent effect; inhibition [17]: Active; Activity [18]: Active; Activity [19]: Active; Activity [20]: 84%; inhibition [21]: Dose-dependent effect; inhibition [22]: Active; inhibition [23]: Active; IC50 ([8]; MCF7, 1 h): 2000 nM; inhibition [24]: Active; Ratio IC50 [25]: 3.3; inhibition [26]: Dose-dependent effect; Ratio IC50 [27]: 3.3
1300 nM	Active	Cc1c(C)c2c(c(C)c1OC(=O)CCC(=O)O)CC[C@](C)(/C=C/CC(C)CCCC(C)C)O2 (stereo partly drawn)	Dose-dependent effect	Dose-dependent effect	Active	Dose-dependent effect	Dose-dependent effect	> 10000 nM	Dose-dependent effect	23000 nM	–

The next lines start with the molecule.

Compound	IC50 [1]	Activity [4]	inhibition [1]	inhibition [3]	inhibition [5]	Activity [7]	inhibition [8]	IC50 [9]	Activity [9]	IC50 [7]	other results
Cc1c(C)c2c(c(C)c1OCC(=O)O)CC[C@](C)(CCCC(C)CCCC(C)C)O2 (stereo partly drawn)	2000 nM	Active	Dose-dependent effect	Dose-dependent effect	Active	Dose-dependent effect	Dose-dependent effect	> 10000 nM	Dose-dependent effect	–	Activity [2]: 70%; Activity [6]: Active; Activity [10]: Active; Activity [11]: Active
Cc1c(C)c2c(c(C)c1OC(=O)CCC(=O)O)CC[C@](C)(CCCC(C)CCCC(C)C)O2 (stereo partly drawn)	2500 nM	inactive	Dose-dependent effect	Dose-dependent effect	inactive	Dose-dependent effect	Dose-dependent effect	> 10000 nM	Dose-dependent effect	–	–
Cc1c(C)c2c(c(C)c1OC(=O)CCC(=O)O)CC[C@@](C)(CCC[C@H](C)CCC[C@H](C)CCCC(C)C)O2 [(+)-ALPHA-TOCOPHERYL SUCCINATE]	10000 nM	inactive	Dose-dependent effect	Dose-dependent effect	–	–	–	–	–	–	inhibition [28]: Active; inhibition [29]: inactive; Activity [30]: inactive; inhibition [31]: Active; inhibition [32]: inactive; inhibition [33]: Active; Activity [34]: inactive; inhibition at 10 µM [35]: 50%; inhibition [36]: inactive; inhibition [37]: Active

Reference: ChEMBL document CHEMBL1156017, “alpha-Tocopheryl succinate as a scaffold to develop potent inhibitors of breast cancer cell adhesion” (J Med Chem, 2009)
